This is an account of results in ChEMBL document CHEMBL1148483, “Potent nonclassical nucleoside antiviral drugs based on the N,N-diarylformamidine concept” (J Med Chem, 2004).

The CC50 is the concentration at which the toxic effect on the cells reaches its halfway point. A lower CC50 goes with greater toxicity to the cells. The logP is the decadic logarithm of the partition coefficient of the neutral form, usually between octanol and water. Lower therefore signals a more hydrophilic compound. A word on the half-life: it is the time in which the quantity being followed falls by half. Read a low half-life as rapid decline. As a reminder, the EC50 is the concentration at which the effect is half-maximal. A high value points to a less potent agent.

“And” between values parts separate entries of the source, which are not always exact repeats. Equal values may be shown once.

The subject of data set [1] is MT4. The data set can be described thus: Concentration required to cause death of MT-4 cells was determined in vitro. Format: functional. Particulars: Homo sapiens. A digest of the protocol:
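Uninfected (mock-infected) MT-4 cells grown in RPMI 1640 + 10% heat-inactivated FCS, 2 mM L-glutamine, gentamicin; viability measured at day 5 at 37 °C, 5% CO2; CC50 = concentration causing 50% death of uninfected cells.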

Data set [2] can be described thus: Partition coefficient (logP). The note with it: octanol/water. The data set is classed as physicochemical.
Data set [3] can be described thus: Half life is the time required for hydrolysis of compound to 3TC in PBS medium at 37 degree celsius. Format: ADME. An outline of the steps:
(§1)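 Compound in DMSO diluted 1:100 into medium, final concentration around 5×10^-4 M, and held at 37 °C. Media: PBS (0.01 M, pH 7.4), HepG2.2.15 culture medium, or MT-4 medium (RPMI 1640 + 10% FCS). Samples taken over time and quenched in ice-cold methanol. Conversion to 3TC followed by HPLC at 317 nm. t1/2 is the time to 50% hydrolysis.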

Data set [4] in a line: Half life is the time required for hydrolysis of compound to 3TC in HepG 2.2.15 lysate medium at 37 degree celsius. Format: ADME, HepG2 2.2.15. Particulars: human, HepG 2.2.15 cell lysate. An outline of the steps:
(§2)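 Cell lysates prepared from PBS-washed HepG2.2.15 or MT-4 cells, about 10×10^6 cells/mL, in Tris-HCl 50 mM, NaCl 150 mM, EDTA 0.1 mM, 0.5% NP40 and protease inhibitors. Lysis 10 min on ice, then centrifuged; supernatant used. Compound added from DMSO to a final concentration around 5×10^-4 M, 37 °C. Timed samples quenched in cold methanol, HPLC at 317 nm. t1/2 is the time to 50% conversion to 3TC.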

A short description of data set [5]: Half life is the time required for hydrolysis of compound to 3TC in HBV medium at 37 degree celsius. The data set is classed as ADME. A digest of the protocol: as §1
Another data set concerns HepG2. The data set can be described thus: Effective concentration to inhibit hepatitis B virus DNA formation in HepG2.2.15 cells was determined in vitro. Particulars: Homo sapiens.
The nature of data set [6]: Half life is the time required for hydrolysis of compound to 3TC in MT-4 lysate medium at 37 degree celsius. The data set is classed as ADME. The note with it: human, MT-4 cell lysate. An outline of the steps:
as §2

Data set [7] relates to MT4. The data set can be described thus: Effective concentration to inhibit HIV-1 IIIB cytopathicity in MT-4 cells was determined in vitro. Particulars: Homo sapiens. The data set is classed as functional, cell-based. An outline of the steps: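 HIV-1 IIIB-infected MT-4 cells (RPMI 1640, 10% FCS); inhibition of virus-induced cytopathicity read 5 days post-infection; EC50 = concentration inhibiting cytopathicity by 50%.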

Data set [8] deals with PBMC. The data set can be described thus: Concentration required to cause death of PBMC cells was determined in vitro. The note with it: Homo sapiens. Format: functional. An outline of the steps: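 Healthy-donor PBMCs activated 3 days with PHA-P (1 μg/mL) and rhIL-2 (5 IU/mL), 100 000 cells/well in RPMI 1640/10% FCS + 20 IU/mL rhIL-2; drug-induced cytotoxicity judged by microscopic observation; CC50 = concentration causing 50% death of uninfected cells.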

Data set [9] in a line: Half life is the time required for hydrolysis of compound to 3TC in HIV medium at 37 degree celsius. Format: ADME. A digest of the protocol: as §1
Data set [10] relates to PBMC. The data set can be described thus: Effective concentration to inhibit HIV-1 LAI cytopathicity in PBMC cells was determined in vitro. Format: functional, cell-based. The note with it: Homo sapiens. An outline of the steps:
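PHA-P/rhIL-2-activated PBMCs (100 000/well) pretreated 30 min with compound, then infected with 75 TCID50 HIV-1/LAI; supernatant RT activity measured at day 7; triplicates, mean ± SD; EC50 from percent of untreated controls, 50% inhibition of replication.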
For orientation: Damage to the host cells serves as the signal in cytopathic effect assays.

For data set [11], the system named is MT4. As to the kind of experiment: Selectivity index is the ratio of CC50 to EC50 values. The data set is classed as functional. A digest of the protocol:
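Selectivity index = CC50/EC50 for uninfected versus HIV-1-infected MT-4 cells or PBMCs.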

For `O=c1nc(/N=C/N2CCOCC2)ccn1C1CSC(CO)O1` (stereo not drawn), the CC50 was over 265000 nM with MT4 [1] and over 10000 nM with PBMC [8]. In data set [2], the lipophilicity (logP) came to 0.62. Further, the half-life is 2.5 h in data set [3]; 2.5 h in data set [4]; 1 h in data set [5]; 3.5 h in data set [6]; 1.5 h in [9]. Further, the EC50 is 50 nM in the data set with HepG2, 400 nM in the data set on MT4 [7] and 6.2 nM in the data set on PBMC [10].
In the case of `Nc1ccn([C@@H]2CS[C@H](CO)O2)c(=O)n1` [LAMIVUDINE], the results for the CC50 in the data set with MT4 [1] and in the data set on PBMC [8] were over 44000 nM and over 10000 nM, respectively. The compound also returned a logP in data set [2] of 0.06. The EC50 in the data set on HepG2 was 200 nM; in the data set on MT4 [7] it was 500 nM; in the data set with PBMC [10] it was 11.6 nM.
Regarding `CN(C)/C=N/c1ccn(C2CSC(CO)O2)c(=O)n1` (stereo not drawn), the CC50 with MT4 [1] is over 440000 nM; with PBMC [8], over 10000 nM. Besides, the log partition coefficient (logP) in data set [2] stood at 1.02. For the same compound, the half-life in data set [3] was 3.5 h; in data set [4] it was 3 h; in data set [5], 2 h; in data set [6], 4.5 h; in data set [9], 2.5 h. In addition, the figures for the EC50 in the data set with HepG2, in the data set on MT4 [7] and with PBMC [10] were 10 nM, 570 nM and 23.7 nM, respectively. The SI in the data set with MT4 [11] was >772 and >422.
`Nc1ccn([C@H]2CC[C@@H](CO)O2)c(=O)n1` [ZALCITABINE]: in the data set on MT4 [1], half-maximal cytotoxicity (CC50) was put at 141000 nM. This compound gave a logP in data set [2] of -0.58. This compound also returned a 50% effective concentration (EC50) in the data set on MT4 [7] of 1040 nM. The SI with MT4 [11] stood at 135.
